Source: PubChem BioAssay
UBC13 inh – human UBC13 polyubiquitination inhibition; UBC13 polyubiquitin chain formation, TR-FRET; 0.47% of 330,000 active; P61088; inhibition, % at 20 µM; AID 485273; in the data active = inhibition above about 45%, passing the limit was not always enough
MIN6 prolif – MIN6 beta-cell proliferation induction. MIN6 cells proliferation, ATPlite luminescence, 48 h; cells starved in 0.2% serum; 100% = growth in 10% serum. proliferation, % at 10 µM. 0.29% of 330,000 active. AID 2380;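 active = compounds whose signal lies at least 3.5 SD above the mean of all wells on their plate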;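 also: 0% = DMSO-treated cells in low-serum medium and 100% = 10% serum control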
Exocytosis inh – lytic granule exocytosis inhibition; TALL-104 LAMP-1 surface exposure, flow cytometry; cells stimulated with thapsigargin and PMA; inhibition, % at 10 µM; 0.66% of 360,000 active; AID 651702;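 active = inhibition above about 55%, limit read from the data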
MPTP inh – blocks calcium-induced mitochondrial swelling | inhibition, % at 10 µM | isolated mouse mitochondria, Ca2+ swelling absorbance, 30 min | 1.4% of 360,000 active;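 active = inhibition of 50% or more, scaled per plate between neutral and stimulator controls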;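 also: 0% = DMSO wells given calcium and 100% = 1 mM EGTA wells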
Apaf-1 inh – inhibitors of human Apaf-1 apoptosome; O14727; reconstituted apoptosome caspase-3 activity, DEVD-Rh110 fluorescence; inhibition, % at 20 µM; 0.71% of 330,000 active; active = inhibition of at least 40% at 20 µM;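 also: plate controls were DMSO wells for no effect and DEVD-CHO caspase inhibitor wells for full effect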
Target sequence (O14727 whole entry, looked up): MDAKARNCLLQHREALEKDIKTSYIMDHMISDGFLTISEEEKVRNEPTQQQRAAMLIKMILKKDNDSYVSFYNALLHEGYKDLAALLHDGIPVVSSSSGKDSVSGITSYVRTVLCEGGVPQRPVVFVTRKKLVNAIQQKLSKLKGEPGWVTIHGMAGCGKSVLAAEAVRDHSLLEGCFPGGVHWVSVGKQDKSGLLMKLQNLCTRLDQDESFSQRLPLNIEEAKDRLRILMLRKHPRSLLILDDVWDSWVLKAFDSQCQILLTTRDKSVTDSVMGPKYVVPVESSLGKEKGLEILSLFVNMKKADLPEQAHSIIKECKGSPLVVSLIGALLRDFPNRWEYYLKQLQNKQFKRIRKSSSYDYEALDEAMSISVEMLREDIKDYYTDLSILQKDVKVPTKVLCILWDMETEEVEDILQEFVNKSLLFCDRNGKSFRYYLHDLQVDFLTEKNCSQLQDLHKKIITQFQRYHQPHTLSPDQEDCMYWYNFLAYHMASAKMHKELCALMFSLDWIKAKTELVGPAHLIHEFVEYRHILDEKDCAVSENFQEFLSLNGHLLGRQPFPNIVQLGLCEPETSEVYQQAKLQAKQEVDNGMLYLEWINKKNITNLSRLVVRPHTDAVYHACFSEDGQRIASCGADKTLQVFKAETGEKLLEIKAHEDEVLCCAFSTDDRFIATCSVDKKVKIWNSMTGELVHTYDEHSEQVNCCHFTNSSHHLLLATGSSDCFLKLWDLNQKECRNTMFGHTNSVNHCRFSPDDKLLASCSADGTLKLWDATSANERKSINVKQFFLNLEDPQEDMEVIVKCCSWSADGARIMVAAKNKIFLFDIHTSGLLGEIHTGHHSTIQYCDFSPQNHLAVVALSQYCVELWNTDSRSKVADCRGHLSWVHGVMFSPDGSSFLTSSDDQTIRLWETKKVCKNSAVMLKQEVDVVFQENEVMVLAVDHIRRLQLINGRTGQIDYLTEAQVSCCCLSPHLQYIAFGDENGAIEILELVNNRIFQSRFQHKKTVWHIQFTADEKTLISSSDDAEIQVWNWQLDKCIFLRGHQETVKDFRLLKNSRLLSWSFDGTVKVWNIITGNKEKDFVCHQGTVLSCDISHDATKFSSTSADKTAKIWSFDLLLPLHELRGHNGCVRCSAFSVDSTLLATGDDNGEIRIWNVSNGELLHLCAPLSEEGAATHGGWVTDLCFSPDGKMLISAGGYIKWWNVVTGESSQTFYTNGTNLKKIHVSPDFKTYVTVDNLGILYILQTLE
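System – cell-free apoptosome with Apaf-1, procaspase-3 and caspase-9 · Buffer or medium – pH 7.5 Hepes buffer with CHAPS, BSA, DTT · Also added – cytochrome c with DEVD-Rh110 · Times – 30 min compound preincubation, 50 min activation, room temperature · Technique – Rh110 fluorescence intensity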
hiPSC survival – hiPSC single-cell survival enhancement | ATPlite luminescence; 100% = ROCK inhibitor wells, 0% = DMSO | survival enhancement, % at 20 µM | 0.044% of 360,000 active | AID 602274; in the data active = survival enhancement above about 18%;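 also: cells exposed to compounds for 16 hours before the ATP read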
Apaf-1 inh conf – Apaf-1 inhibition, single-dose confirmed; shares compounds with Apaf-1 inh; reconstituted apoptosome, caspase-3 DEVD-Rh110 fluorescence; inhibition, % at 20 µM; 25% of 1,800 active;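 active = mean inhibition of at least 40% at 20 µM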;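 also: plate controls were DMSO wells for no effect and DEVD-CHO caspase inhibitor control wells for full effect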
Rh110 quench – Rh110 signal interference in Apaf-1 inhibitor counter-screen; Rh110 fluorescence interference, quenched caspase reaction; 1,800 tested, under 10 active; shares compounds with Apaf-1 inh; activation (fluorescence interference), % at 20 µM; AID 504615;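 active = signal rise of 40% or more at 20 µM, treated as a fluorescence artifact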
Apaf1 inh interf – Apaf-1 inhibitor counter-screen fluorescence artifact; shares compounds with Apaf-1 inh; fluorescence interference counterscreen, Apaf-1 assay format; IC50, µM; 460 tested, under 10 active; call rule not given here
The depositor's hits bear a star; u = inconclusive; x = no result given; ! = a repeat was not active. Only some compounds are listed: those with a hit (about 3% of all), similar ones and a draw of the others.

SMILES | UBC13 inh | MIN6 prolif | Exocytosis inh | MPTP inh | Apaf-1 inh | hiPSC survival | Apaf-1 inh conf | Rh110 quench | others
CCOc1ccc2nc3cc(NCc4ccc(OC)cc4)ccc3c(N)c2c1 | 38.4 | -4.9 | 33.5 | 2.1 | 96.5* | -0.9 | 82.5* | -3.6 | Apaf1 inh interf=>100
O=C1C(=Cc2ccco2)C(=O)c2ccccc21 | -40.7 | -1.5 | -2.9 | 1.9 | 44.4* | 0.9 | 10.4 | 2.1
Cc1ccc2c(c1)c(=O)c1c3n2CCN(C(=O)CCl)C3CC1 (configuration not stated) | -50.4 | -4.0 | -0.2 | -2.6 | 63.6* | -0.6 | 18.4 | -7.0
CCC(CO)Oc1cc(NCc2ccncc2)c2ncn(C(C)C)c2c1 (configuration not stated) | 2.3 | -0.3 | -3.3 | -0.1 | 41.3* | 2.4 | 16.7 | -392.7
CCOC(=O)c1c2ccc(OCC(=O)NN)cc2n2ccccc12 | 2.0 | 2.8 | 4.6 | -1.4 | 41.6* | -0.6 | 53.1* | 0.0 | Apaf1 inh interf=>100
CCc1ccc(CNc2ccc(O)cc2)cc1 | -27.5 | -3.0 | -0.8 | 1.2 | 95.9* | -4.4 | 40.7* | -1.1 | Apaf1 inh interf=>100
CCOC(=O)C1CCCN(C(=O)Cc2ccc(OC)c(OC)c2)CC1 (configuration not stated) | x | x | -7.6 | 0.7 | x | 1.6 | x | x
O=C(Nc1ncccc1O)c1ccc(Cl)c(S(=O)(=O)N2CCCCC2)c1 | -4.0 | -1.6 | -4.7 | 0.8 | -0.8 | -0.5 | x | x
COc1ccc(O)c(C(c2c(C)[nH][nH]c2=O)c2c(C)[nH][nH]c2=O)c1 | -31.9 | -2.0 | 2.1 | 0.6 | 66.5* | -0.6 | 14.1 | -0.7
O=C(NCCc1ccncc1)Nc1cccc(Cl)c1 | -13.9 | -1.1 | -1.2 | 0.2 | 11.4 | -3.9 | x | x
O=C1Nc2cc(C(=O)NCCCN3CCOCC3)ccc2S/C1=C/c1ccccc1F | 10.9 | -3.9 | 7.1 | -0.2 | 21.1 | 0.7 | x | x
CCc1cc2c(SCC(=O)N3CC(=O)Nc4ccccc43)ncnc2s1 | -15.5 | -0.3 | 5.2 | 2.3 | 55.1* | 3.7 | 20.2 | 7.2
OC(c1ccc(-c2ccccc2)cc1)c1ncc(-c2ccccc2Cl)[nH]1 (configuration not stated) | x | x | 2.4 | 7.1 | x | 2.6 | x | x
c1ccc2c(c1)CCN(C1=Nc3cccc4cccc1c34)C2 | -33.1 | -1.8 | 0.7 | 1.8 | 42.9* | -2.6 | 9.9 | 4.8
Cc1c(C(=O)N(C)CCOc2ccccc2)oc2c(Cl)cccc12 | 17.4 | -2.6 | -1.4 | 0.6 | 44.6* | 1.1 | 38.3 | 12.2
CCC(CN(C)C)Oc1cc(NCc2ccccc2)c2ncn(C(C)C)c2c1 (configuration not stated) | -31.3 | -6.3 | -7.4 | -1.5 | 97.9* | -3.3 | 80.4* | 4.7 | Apaf1 inh interf=>100
CCCCC(Sc1nc(C)c(Cc2ccccc2)c(=O)[nH]1)C(=O)O (configuration not stated) | -20.2 | 1.9 | 0.1 | -0.1 | -3.6 | -0.7 | x | x
O=C(CSCc1c(F)cccc1Cl)NCc1ccco1 | 5.2 | 2.1 | 2.2 | 1.8 | -1.9 | 5.0 | x | x
O=C(CNC(=O)c1ccccc1F)OCn1nnc2ccccc2c1=O | -1.6 | -0.5 | -2.5 | 0.1 | -6.0 | -0.2 | x | x
C=CCN=c1scc(-c2ccco2)n1/N=C/c1ccc(O)c(O)c1O | 10.5 | -2.6 | 4.5 | 8.5 | 9.0 | -0.8 | x | x
Cc1cc(C(=O)N/N=C2\CC(=O)c3ccccc32)c(C)n1-c1ccc(F)cc1 | -14.3 | -3.9 | -2.8 | 1.4 | 68.9* | 0.9 | 22.2 | -1.6
COc1ccc(NC(=O)c2cc(-c3cc(F)ccc3OC)n[nH]2)cn1 | x | x | -1.5 | 0.0 | x | -2.9 | x | x
COc1cc2c(C#N)c(N3CCCC3)nc(N)c2c(N)n1 | -27.1 | -1.5 | -6.9 | -0.4 | 83.8* | 0.8 | 49.4*! | 10.6
Cc1cc2nc3ccc(N(C)C)cc3nc2cc1N | -43.2 | -4.1 | -1.4 | 8.2 | 89.5* | -0.6 | 62.7* | 5.3 | Apaf1 inh interf=>100
N#Cc1c(N2CCCCC2)nc(N)c2c(N)nc3c(c12)CC(c1ccccc1)O3 (configuration not stated) | 10.1 | 0.0 | 2.6 | -2.6 | 42.2* | -0.5 | 12.2 | 3.4
SMILES | UBC13 inh | MIN6 prolif | Exocytosis inh | MPTP inh | Apaf-1 inh | hiPSC survival | Apaf-1 inh conf | Rh110 quench | others
CC1CN(c2cnn(C(C)C)c(=O)c2Cl)CC(C)O1 (configuration not stated) | 1.1 | 1.4 | 26.7 | 0.5 | 4.5 | -0.1 | x | x
CSCc1cc(C(=O)NCCN2CCOCC2)c(N)s1 | x | x | 0.1 | 1.4 | x | x | x | x
COC(C(=O)Nc1ccnn1C1CCN(Cc2cnn(C(C)C)c2)CC1)c1ccccc1 (configuration not stated) | -1.7 | 4.1 | 0.3 | -0.4 | 8.0 | 0.4 | x | x
Cc1nc(-c2c(C(F)(F)F)noc2-c2ccc(O)cc2O)cs1 | 19.8 | -1.3 | -1.0 | 0.4 | -10.7 | 3.4 | x | x
CCC(CO)Oc1cc(NCc2cccc(Cl)c2)c2ncn(C(C)C)c2c1 (configuration not stated) | 7.1 | -6.0 | 0.3 | -0.8 | 72.6* | -1.6 | 37.2 | 9.2
COc1ccc(C(CNC(=O)C2CC(=O)N(Cc3ccccc3)C2)N2CCCC2)cc1 (configuration not stated) | 41.6 | -0.7 | -0.2 | -2.6 | 61.5* | -0.7 | 37.4 | 1.4
CC(=O)c1ccc2c(c1)c(C#N)c1ccccc1[n+]2[O-] | -89.8 | -3.7 | u | 0.6 | 73.9* | -0.2 | 42.3* | 2.2 | Apaf1 inh interf=>100
CN(C)c1cccc2c1c(NC(=O)c1ccc(F)cc1)nn2C | -6.8 | -3.0 | -3.7 | 0.4 | 91.9* | 0.7 | 16.0 | 1.4
CCOC(=O)c1cc2cc3ccccc3cc2[nH]1 | -26.7 | -3.9 | 1.3 | 8.6 | 58.4* | -1.1 | 10.8 | 6.7
O=C(C[C@H]1C[C@H](C(=O)N2CCOCC2)[C@@]2(CCC3CCCC3)c3[nH]c4ccc(Cl)cc4c3CCN2C1=O)NCCCn1ccnc1 | x | x | 32.8 | -2.9 | 58.2* | -2.1 | 24.3 | 17.0
CC(C)OP(=O)(OC(C)C)C(Nc1ccccn1)c1ccc(F)cc1 (configuration not stated) | -6.7 | 0.0 | 9.7 | 0.1 | 54.9* | -1.2 | 12.2 | 1.4
O=C(NC(=S)Nc1ccc(F)c([N+](=O)[O-])c1)c1ccccc1F | 8.2 | -4.3 | -1.8 | 0.2 | 7.4 | -1.5 | x | x
